Article PMC3475257 (The FASEB Journal, 2012)

Test system: fully infectious HXB2 HIV‐1
Experiment: HXB2 virus infectivity assay
Assay type: cell-based
Conditions: up to 1 μM, TZM‐bl cells
Procedure, shortened: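 TZM-bl reporter cells were seeded at 2×10^4 cells/well in 10% serum DMEM and left to adhere 18-24 h at 37°C. Medium was then swapped for serum-free DMEM containing 40 μg/ml DEAE-dextran. Test compound was added, followed by concentrated HXB2 stock diluted in the same medium. Infection ran 18 h at 37°C, with a luciferase (Steady-Glo) read-out.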

CCCCCCCCCCCCCCC[C@@H](O)[C@@H](N)CO [sphinganine, D‐erythrodihydrosphingosine]
Effect of sphinganine alone on viral infectivity: did not affect viral infectivity
